In ChEMBL document CHEMBL1155777, “Increased survival after gemfibrozil treatment of severe mouse influenza” (Antimicrob Agents Chemother, 2007) one finds Activity, LD50 and survival data, which are given here for one compound.

Data set [1] concerns H2N2 subtype. The experiment in a line: Antiviral activity against Influenza A virus (A/Japan/305/57(H2N2)) infected BALB/c mouse assessed as infection-induced weight loss at 20 mg/kg, ip administered once daily from day 4 to 10 post viral challenge measured on day 8 postinfection. It is filed as functional, Influenza A virus (A/Japan/305/1957(H2N2)). As to conditions: route intraperitoneal. An outline of the steps: (§1)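 Gemfibrozil in 100% propylene glycol, 10 µl/mouse i.p., once daily days 4–10 after virus exposure; vehicle-only controls on the same days. Mice weighed before infection, then daily days 4–12 inclusive; loss tracked against pre-infection weight.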

Data set [2] is described as follows: Toxicity in mouse assessed as lethal dose. It is filed as organism-based. As to conditions: in vivo.
The test system of data set [3] is H2N2 subtype. The experiment in a line: Antiviral activity against Influenza A virus (A/Japan/305/57(H2N2)) infected BALB/c mouse assessed as infection-induced weight loss at 20 mg/kg, ip administered once daily from day 4 to 10 post viral challenge measured on day 6 postinfection. It is filed as functional, Influenza A virus (A/Japan/305/1957(H2N2)). The note with it: route intraperitoneal. An outline of the steps: as §1

Data set [4] deals with H2N2 subtype. The experiment in a line: Antiviral activity against Influenza A virus (A/Japan/305/57(H2N2)) infected BALB/c mouse assessed as infection-induced weight loss at 40 mg/kg, ip administered once daily from day 4 to 10 post viral challenge measured on day 4 postinfection. It is filed as functional, Influenza A virus (A/Japan/305/1957(H2N2)). The note with it: route intraperitoneal. An outline of the steps:
as §1

Data set [5] has as its system H2N2 subtype. The experiment in a line: Antiviral activity against Influenza A virus (A/Japan/305/57(H2N2)) infected BALB/c mouse assessed as infection-induced weight loss at 20 mg/kg, ip administered once daily from day 4 to 10 post viral challenge measured on day 12 postinfection. In kind it is functional, Influenza A virus (A/Japan/305/1957(H2N2)). The note with it: route intraperitoneal. An outline of the steps: as §1

For data set [6], the system named is H2N2 subtype. As to the kind of experiment: Antiviral activity against Influenza A virus (A/Japan/305/57(H2N2)) infected BALB/c mouse assessed as infection-induced weight loss at 20 mg/kg, ip administered once daily from day 4 to 10 post viral challenge measured on day 4 postinfection. In kind it is functional, Influenza A virus (A/Japan/305/1957(H2N2)). As to conditions: route intraperitoneal. An outline of the steps:
as §1

The subject of data set [7] is H2N2 subtype. The experiment in a line: Antiviral activity against Influenza A virus (A/Japan/305/57(H2N2)) infected BALB/c mouse assessed as infection-induced weight loss at 60 mg/kg, ip administered once daily from day 4 to 10 post viral challenge measured on day 8 postinfection. In kind it is functional, Influenza A virus (A/Japan/305/1957(H2N2)). As to conditions: route intraperitoneal. An outline of the steps:
as §1

Data set [8] has as its system Mus musculus. As to the kind of experiment: Increase in survival of LPS-induced BALB/c mouse severe systemic infection model at 60 mg/kg, ip administered as single dose 2 hrs before LPS challenge. It is filed as functional. As to conditions: route intraperitoneal.
Data set [9] has as its system Mus musculus. As to the kind of experiment: Increase in survival of LPS-induced BALB/c mouse severe systemic infection model at 60 mg/kg, ip administered as single dose 1 hr before LPS challenge. It is filed as functional. The note with it: route intraperitoneal. An outline of the steps: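 LPS (E. coli O111:B4) 30 mg/kg i.p.; single 60 mg/kg i.p. dose in propylene glycol given 1 h before LPS; vehicle-only controls. n = 20 per group, single experiment; survival followed 14 days; log rank test.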

The test system of data set [10] is H2N2 subtype. The experiment in a line: Antiviral activity against Influenza A virus (A/Japan/305/57(H2N2)) infected BALB/c mouse assessed as infection-induced weight loss at 60 mg/kg, ip administered once daily from day 4 to 10 post viral challenge measured on day 12 postinfection. As to conditions: route intraperitoneal. In kind it is functional, Influenza A virus (A/Japan/305/1957(H2N2)). An outline of the steps: as §1

Data set [11] concerns H2N2 subtype. The experiment in a line: Antiviral activity against Influenza A virus (A/Japan/305/57(H2N2)) infected BALB/c mouse assessed as infection-induced weight loss at 60 mg/kg, ip administered once daily from day 4 to 10 post viral challenge measured on day 10 postinfection. In kind it is functional, Influenza A virus (A/Japan/305/1957(H2N2)). The note with it: route intraperitoneal. An outline of the steps:
as §1

In data set [12] the test system is H2N2 subtype. The experiment in a line: Antiviral activity against Influenza A virus (A/Japan/305/57(H2N2)) infected BALB/c mouse assessed as mouse survival at 20 mg/kg, ip administered once daily from day 4 to 10 post viral challenge. In kind it is functional, Influenza A virus (A/Japan/305/1957(H2N2)). The note with it: 96 h, route intraperitoneal. An outline of the steps: (§2)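 Propylene glycol vehicle, 10 µl/mouse i.p., once daily days 4–10 post-infection; vehicle controls. Survival followed 30 days. 20/40/60 mg/kg in one experiment (n = 9–10 per group); 60 mg/kg also pooled from four experiments (vehicle n = 50, drug n = 46). Log rank test on survival time; Cox proportional hazards model for hazard ratios.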

Data set [13] relates to H2N2 subtype. The experiment in a line: Antiviral activity against Influenza A virus (A/Japan/305/57(H2N2)) infected BALB/c mouse assessed as infection-induced weight loss at 40 mg/kg, ip administered once daily from day 4 to 10 post viral challenge measured on day 10 postinfection. It is filed as functional, Influenza A virus (A/Japan/305/1957(H2N2)). The note with it: route intraperitoneal. An outline of the steps: as §1

The test system of data set [14] is H2N2 subtype. The experiment in a line: Antiviral activity against Influenza A virus (A/Japan/305/57(H2N2)) infected BALB/c mouse assessed as infection-induced weight loss at 20 mg/kg, ip administered once daily from day 4 to 10 post viral challenge measured on day 10 postinfection. In kind it is functional, Influenza A virus (A/Japan/305/1957(H2N2)). As to conditions: route intraperitoneal. An outline of the steps: as §1

Data set [15] relates to H2N2 subtype. The experiment in a line: Antiviral activity against Influenza A virus (A/Japan/305/57(H2N2)) infected BALB/c mouse assessed as infection-induced weight loss at 40 mg/kg, ip administered once daily from day 4 to 10 post viral challenge measured on day 6 postinfection. It is filed as functional, Influenza A virus (A/Japan/305/1957(H2N2)). The note with it: route intraperitoneal. An outline of the steps:
as §1

For data set [16], the system named is H2N2 subtype. As to the kind of experiment: Antiviral activity against Influenza A virus (A/Japan/305/57(H2N2)) infected BALB/c mouse assessed as mouse survival at 40 mg/kg, ip administered once daily from day 4 to 10 post viral challenge. In kind it is functional, Influenza A virus (A/Japan/305/1957(H2N2)). As to conditions: 96 h, route intraperitoneal. An outline of the steps: as §2

Data set [17] concerns H2N2 subtype. As to the kind of experiment: Antiviral activity against Influenza A virus (A/Japan/305/57(H2N2)) infected BALB/c mouse assessed as infection-induced weight loss at 40 mg/kg, ip administered once daily from day 4 to 10 post viral challenge measured on day 8 postinfection. In kind it is functional, Influenza A virus (A/Japan/305/1957(H2N2)). The note with it: route intraperitoneal. An outline of the steps: as §1

Data set [18] has as its system H2N2 subtype. As to the kind of experiment: Antiviral activity against Influenza A virus (A/Japan/305/57(H2N2)) infected BALB/c mouse assessed as infection-induced weight loss at 60 mg/kg, ip administered once daily from day 4 to 10 post viral challenge measured on day 4 postinfection. In kind it is functional, Influenza A virus (A/Japan/305/1957(H2N2)). The note with it: route intraperitoneal. An outline of the steps:
as §1

Data set [19] concerns H2N2 subtype. The experiment in a line: Antiviral activity against Influenza A virus (A/Japan/305/57(H2N2)) infected BALB/c mouse assessed as infection-induced weight loss at 60 mg/kg, ip administered once daily from day 4 to 10 post viral challenge measured on day 6 postinfection. In kind it is functional, Influenza A virus (A/Japan/305/1957(H2N2)). As to conditions: route intraperitoneal. An outline of the steps:
as §1

For data set [20], the system named is H2N2 subtype. The experiment in a line: Antiviral activity against Influenza A virus (A/Japan/305/57(H2N2)) infected BALB/c mouse assessed as mouse survival at 60 mg/kg, ip administered once daily from day 4 to 10 post viral challenge. The note with it: 96 h, route intraperitoneal. In kind it is functional, Influenza A virus (A/Japan/305/1957(H2N2)). An outline of the steps:
as §2

Data set [21] has as its system H2N2 subtype. The experiment in a line: Antiviral activity against Influenza A virus (A/Japan/305/57(H2N2)) infected BALB/c mouse assessed as infection-induced weight loss at 40 mg/kg, ip administered once daily from day 4 to 10 post viral challenge measured on day 12 postinfection. In kind it is functional, Influenza A virus (A/Japan/305/1957(H2N2)). The note with it: route intraperitoneal. An outline of the steps: as §1

What is called LD50 is the dose at which mortality reaches 50%. In the case of `Cc1ccc(C)c(OCCCC(C)(C)C(=O)O)c1` [GEMFIBROZIL], the Activity in [1] was 75.1%; in data set [3], 77.5%; in data set [4], 87%; in data set [5], 79%; in [6] it was 87.9%; in data set [7], 73.2%. Besides, the Activity in data set [10] was 81.8%; in [11], 78%; in data set [13], 73.4%; in data set [14], 75.2%; in [15], 75.6%; in data set [17] it was 72.2%. The figures for the Activity in [18], in data set [19] and in data set [21] were 86.5%, 77.1% and 77.1%, respectively. In addition, the LD50 in data set [2] was 3160 mg/kg. The results for the survival at 60 mg/kg in [8], in data set [9] and in data set [20] were 10%, 25% and 52%, respectively. Moreover, the survival at 20 mg/kg in data set [12] stood at 30%. Also, the survival at 40 mg/kg in data set [16] is 44%.
